According to ChEMBL document CHEMBL3272207, “Structure-activity relationship in cinnamamides. 2. Synthesis and pharmacological evaluation of some (E)- and (Z)-N-alkyl-alpha, beta-dimethylcinnamamides substituted on the phenyl group” (J Med Chem, 1977):
The source made the active and inactive calls. The calls are words filed in the database; no cut-off is given here.

Columns and labels:
Mus musculus [1] = assay: Behavioral toxicity in po dosed albino Icem-CET (SPF Caw) mouse assessed as reduction in locomotor activity by Irwin's test; assay type: organism-based; settings: in vivo
Mus musculus [2] = assay: Behavioral toxicity in albino Icem-CET (SPF Caw) mouse assessed as positional passivity at 25 to 800 mg/kg, po by Irwin's test; assay type: organism-based; design: dose 25-800 mg/kg, route oral; settings: in vivo
[3] = Behavioral toxicity in po dosed albino Icem-CET (SPF Caw) mouse measured up to 7 days by Irwin's test; assay type: organism-based; settings: in vivo
Mus musculus [4] = assay: Behavioral toxicity in albino Icem-CET (SPF Caw) mouse assessed as clonic type convulsion at 25 to 800 mg/kg, po by Irwin's test; assay type: organism-based; design: dose 25-800 mg/kg, route oral; settings: in vivo
Mus musculus [5] = assay: Behavioral toxicity in po dosed albino Icem-CET (SPF Caw) mouse assessed as tremors by Irwin's test; assay type: organism-based; settings: in vivo
[6] = Toxicity in po dosed albino Icem-CET (SPF Caw) mouse assessed as mortality measured after 24 to 72 hrs; assay type: organism-based; settings: in vivo
Mus musculus [7] = assay: Behavioral toxicity in po dosed albino Icem-CET (SPF Caw) mouse assessed as positional passivity by Irwin's test; assay type: organism-based; settings: in vivo
Mus musculus [8] = assay: Anticonvulsant activity in po dosed albino Icem-CET (SPF Caw) mouse assessed as inhibition of pentylenetetrazole-induced maximal extensor seizures compound administered 30 mins prior challenge; assay type: functional
How it was run: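 Pentylenetetrazole antagonism in male Icem-CET (SPF Caw) mice, 17-22 g, fasted 9 h. Compound in 0.5% Methocel was given by gavage (0.2 ml/10 g) at 4-5 doses, 20 mice per dose, 30 min before pentylenetetrazole 130 mg/kg ip. Prevention of maximal extensor seizures was scored. ED50 was calculated by probit analysis, with fiducial limits at p = 0.05.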

Mus musculus [9] = assay: Toxicity in po dosed albino Icem-CET (SPF Caw) mouse assessed as impairment of corneal reflexes by Irwin's test; assay type: organism-based, Cornea; settings: in vivo
Mus musculus [10] = assay: Toxicity in po dosed albino Icem-CET (SPF Caw) mouse assessed as impairment of pinna by Irwin's test; assay type: organism-based; settings: in vivo
Mus musculus [11] = assay: Behavioral toxicity in po dosed albino Icem-CET (SPF Caw) mouse assessed as excitement at 25 to 100 mg/kg, po measured up to 30 mins post dose by Irwin's test; assay type: organism-based; design: dose 25-100 mg/kg, route oral; settings: in vivo, 0.5 h
Mus musculus [12] = assay: Behavioral toxicity in albino Icem-CET (SPF Caw) mouse assessed as tremors at 25 to 800 mg/kg, po by Irwin's test; assay type: organism-based; design: dose 25-800 mg/kg, route oral; settings: in vivo
Mus musculus [13] = assay: Anticonvulsant activity in albino Icem-CET (SPF Caw) mouse assessed as inhibition of pentylenetetrazole-induced maximal extensor seizures at 100 mg/kg, po administered 30 mins prior challenge; assay type: functional, organism-based; design: dose 100 mg/kg
How it was run: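 Single-dose screen at 100 mg/kg by gavage in 0.5% Methocel in fasted male Icem-CET (SPF Caw) mice, 17-22 g. Dosing was 30 min before pentylenetetrazole 130 mg/kg ip, and prevention of maximal extensor seizures was scored.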

Mus musculus [14] = assay: Toxicity in po dosed albino Icem-CET (SPF Caw) mouse assessed as clonic type convulsion by Irwin's test; assay type: organism-based; settings: in vivo
How it was run: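 Irwin test in fasted (9 h) male Icem-CET (SPF Caw) mice, 17-22 g. Oral gavage of a 0.5% Methocel suspension at screening doses of 25-800 mg/kg. Clonic-type convulsions were scored as the minimum effective dose.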

Mus musculus [15] = assay: Behavioral toxicity in albino Icem-CET (SPF Caw) mouse assessed as reduction in locomotor activity at 25 to 800 mg/kg, po by Irwin's test; assay type: organism-based; design: dose 25-800 mg/kg, route oral; settings: in vivo
Mus musculus [16] = assay: Behavioral toxicity in albino Icem-CET (SPF Caw) mouse assessed as tremor at 200 to 800 mg/kg, po measured after 90 mins by Irwin's test; assay type: organism-based; design: dose 200-800 mg/kg, route oral; settings: in vivo, 1.5 h
Mus musculus [17] = assay: Toxicity in albino Icem-CET (SPF Caw) mouse assessed as clonic type convulsion at 200 to 800 mg/kg, po measured after 90 mins by Irwin's test; assay type: organism-based; design: dose 200-800 mg/kg, route oral; settings: in vivo, 1.5 h
Mus musculus [18] = assay: Behavioral toxicity in albino Icem-CET (SPF Caw) mouse assessed as positional passivity at 25 to 800 mg/kg, po measured up to 90 mins by Irwin's test; assay type: organism-based; design: dose 25-800 mg/kg, route oral; settings: in vivo, 1.5 h
Mus musculus [19] = assay: Behavioral toxicity in albino Icem-CET (SPF Caw) mouse assessed as twitches at 200 to 800 mg/kg, po measured after 90 mins by Irwin's test; assay type: organism-based; design: dose 200-800 mg/kg, route oral; settings: in vivo, 1.5 h

SMILES | ED50 (Mus musculus [1]) [mg/kg] | Activity (Mus musculus [2]) | LD50 at 168 h [3] [mg/kg] | ED50 (Mus musculus [5]) [mg/kg] | ED50 (Mus musculus [7]) [mg/kg] | Activity (Mus musculus [9]) | Activity (Mus musculus [10]) | Activity (Mus musculus [13]) | MED (Mus musculus [14]) [mg/kg] | other results
C/C(C(=O)NC1CC1)=C(\C)c1ccc(Cl)cc1 | 170 | Non-toxic | 450 | 600 | – | – | – | – | – | Activity (Mus musculus [4]): Non-toxic
C/C(C(=O)NC1CC1)=C(/C)c1ccc(Br)cc1 | 100 | – | – | 130 | 600 | – | – | – | – | LD50 [6]: 200 mg/kg; ED50 (Mus musculus [8]): 8.2 mg/kg
C/C(C(=O)NC1CC1)=C(/C)c1ccc(F)cc1 | 110 | – | 300 | 70 | 200 | Toxic | Toxic | – | – | ED50 (Mus musculus [8]): 25 mg/kg
CCC1(c2ccccc2)C(=O)N=C([O-])NC1=O.[Na+] (configuration not stated) [PHENOBARBITAL SODIUM] | 180 | – | 290 | 110 | 180 | – | – | – | – | Activity (Mus musculus [11]): Toxic
C/C(C(=O)NC1CC1)=C(\C)c1ccc(Br)cc1 | 300 | – | 600 | – | 450 | – | – | – | – | Activity (Mus musculus [12]): Non-toxic; Activity (Mus musculus [4]): Non-toxic
C=CCNC(=O)/C(C)=C(/C)c1ccc(Br)cc1 | 400 | Non-toxic | 600 | – | – | – | – | inactive | – | Activity (Mus musculus [12]): Non-toxic; Activity (Mus musculus [4]): Non-toxic
C/C(C(=O)NC1CC1)=C(\C)c1ccc(C)cc1 | 280 | – | > 800 | – | 500 | – | – | inactive | – | Activity (Mus musculus [12]): Non-toxic; Activity (Mus musculus [4]): Non-toxic
C=CCNC(=O)/C(C)=C(\C)c1ccc(F)cc1 | 70 | – | 400 | 130 | 150 | Toxic | Toxic | – | – | ED50 (Mus musculus [8]): 40.2 mg/kg
C/C(C(=O)NC1CC1)=C(\C)c1ccc(F)cc1 | – | Non-toxic | 450 | 600 | – | Toxic | Toxic | inactive | 800 | Activity (Mus musculus [15]): Non-toxic
O=C1NC(=O)C(c2ccccc2)(c2ccccc2)N1 [PHENYTOIN] | 150 | – | – | 250 | – | – | – | – | – | Activity (Mus musculus [16]): Non-toxic; Activity (Mus musculus [17]): Non-toxic; Activity (Mus musculus [18]): Non-toxic; Activity (Mus musculus [19]): Non-toxic
C=CCNC(=O)/C(C)=C(/C)c1ccc(F)cc1 | 270 | – | 400 | 250 | 300 | Toxic | Toxic | inactive | 800 | –
C#CCNC(=O)/C(C)=C(\C)c1ccc(F)cc1 | 100 | – | 240 | 100 | 200 | Toxic | Toxic | – | – | ED50 (Mus musculus [8]): 22.8 mg/kg
COc1ccc(/C(C)=C(/C)C(=O)NC2CC2)cc1 | 300 | Non-toxic | 450 | 300 | – | – | – | inactive | 400 | –
C#CCNC(=O)/C(C)=C(\C)c1ccc(Cl)cc1 | 60 | – | – | 200 | 400 | – | – | – | – | LD50 [6]: 140 mg/kg
C=CCNC(=O)/C(C)=C(/C)c1ccc(OC)cc1 | 280 | Non-toxic | 400 | 400 | – | – | – | inactive | 400 | –
C=CCNC(=O)/C(C)=C(/C)c1ccccc1 | 550 | Non-toxic | 600 | 400 | – | – | – | inactive | 400 | –
